The values that follow come from ChEMBL document CHEMBL4428088, “Synthesis and evaluation of 6-pyrazoylamido-3N-substituted azabicyclo[3,1,0]hexane derivatives as T-type calcium channel inhibitors for treatment of neuropathic pain” (Bioorg Med Chem, 2016).

Each structure is given as a SMILES string. pIC50: −log10 of the molar value. Activity calls are given as the source filed them. No cut-off for these calls is given here.

The target in data set [1] is CYP2D6 (Homo sapiens, UniProt P10635). Nature of the data set: Inhibition of human CYP2D6 expressed in baculosomes assessed as remaining activity using fluorogenic substrate after 15 mins in presence of NADPH by fluorescence assay. Details: concentration or dose not given beside the values. It counts as ADME. The settings on record: recombinant human CYP2D6 in baculosomes, probe fluorogenic substrate, read-out: Activity. Summed up: (§1)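 Vivid CYP450 fluorescence assay for CYP2D6, 2C9, 2C19 and 3A4. Compound was preincubated with baculosome Master Pre-Mix and regeneration system for 15 min at 37 °C. The reaction was started with Vivid substrate plus NADPH and read on a fluorescence plate reader. Values are % remaining activity, in triplicate.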

Data set [2] deals with CYP2C9 (Homo sapiens, UniProt P11712). Briefly: Inhibition of human CYP2C9 expressed in baculosomes assessed as remaining activity using fluorogenic substrate after 15 mins in presence of NADPH by fluorescence assay. Format: ADME. Details: concentration or dose not given beside the values. The settings on record: recombinant human CYP2C9 in baculosomes, probe fluorogenic substrate, read-out: Activity. Summed up:
as §1

The target in data set [3] is CYP2C19 (Homo sapiens, UniProt P33261). Nature of the data set: Inhibition of human CYP2C19 expressed in baculosomes assessed as remaining activity using fluorogenic substrate after 15 mins in presence of NADPH by fluorescence assay. Set-up: concentration or dose not given beside the values. The settings on record: recombinant human CYP2C19 in baculosomes, probe fluorogenic substrate, read-out: Activity. It counts as ADME. The procedure, abridged:
as §1

Data set [4] deals with CYP3A4 (Homo sapiens, UniProt P08684). Nature of the data set: Inhibition of human CYP3A4 expressed in baculosomes assessed as remaining activity using fluorogenic substrate after 15 mins in presence of NADPH by fluorescence assay. To be noted: recombinant human CYP3A4 in baculosomes, probe fluorogenic substrate, read-out: Activity. Format: ADME. Set-up: concentration or dose not given beside the values. Summed up: as §1

Data set [5] has as its target T1, Voltage-dependent T-type calcium channel subunit alpha-1G (Homo sapiens, UniProt O43497). Briefly: Inhibition of T-type alpha1G channel (unknown origin) expressed in HEK293 cells at 10 uM by fluorescence-based HTS assay. Format: cell-based. The procedure, abridged:
(§2)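 FDSS6000 fluorescence-based HTS assay in HEK293 cells expressing Cav3.1 (α1G) or Cav3.2 (α1H), read as % inhibition.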

For data set [6], the target named is T2, Voltage-dependent T-type calcium channel subunit alpha-1H (Homo sapiens, UniProt O95180). Briefly: Inhibition of T-type alpha1H channel (unknown origin) expressed in HEK293 cells at 10 uM by fluorescence-based HTS assay. Format: cell-based. The procedure, abridged: as §2
Data set [7] concerns the target T1, Voltage-dependent T-type calcium channel subunit alpha-1G. Briefly: Inhibition of T-type alpha1G channel (unknown origin) by whole cell patch clamp method. Summed up: (§3)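 Whole-cell patch clamp recording. T-type α1G and α1H IC50 values (±SD) were taken from dose-response curves.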
A general note: Patch clamp records ionic current or voltage across a cell membrane.

In data set [8] the target is T2, Voltage-dependent T-type calcium channel subunit alpha-1H. Nature of the data set: Inhibition of T-type alpha1H channel (unknown origin) by whole cell patch clamp method. The procedure, abridged: as §3
Data set [9] addresses Voltage-dependent N-type calcium channel subunit alpha-1B (Homo sapiens) (UniProt Q00975). Nature of the data set: Inhibition of N-type calcium channel (unknown origin) at 10 uM by whole cell patch clamp method.
Data set [10] has as its target Voltage-gated inwardly rectifying potassium channel KCNH2 (Homo sapiens, UniProt Q12809). Briefly: Inhibition of human ERG expressed in CHO-K1 cells by whole cell patch clamp method. It counts as cell-based.
Data set [11] is described as follows: Metabolic stability in human liver microsomes assessed as parent compound remaining after 30 mins in presence of NADPH by LC-MS/MS analysis. It counts as ADME, Microsome. The settings on record: read-out: Stability. Summed up: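 Pooled human liver microsomes were incubated at 37 °C with compound in potassium phosphate buffer and 1.2 mM NADPH for 30 min. The reaction was stopped with cold acetonitrile containing internal standard, centrifuged, and the supernatant analysed by LC-MS/MS.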
(Liver microsomes are vesicles of endoplasmic reticulum, rich in cytochrome P450 enzymes.)

Data set [12] relates to Rattus norvegicus. Briefly: Antiallodynic activity in rat model of spinal nerve ligation-induced neuropathic pain assessed as […] for paw withdrawal at 100 mg/kg, po administered on day 14 after ligation surgery and measured 3 to 5 hrs post dose by Von Frey filaments based method. It counts as functional, organism-based. The procedure, abridged: (§4)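 Spinal nerve ligation rats were dosed orally at 100 mg/kg 14 days after surgery, with gabapentin 100 mg/kg as reference (n = 5 test, n = 4 gabapentin). Mechanical and cold allodynia were tested 1, 3 and 5 h post dose. Significance versus pre-dose value by paired t-test.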

In data set [13] the test system is Rattus norvegicus. Briefly: Antiallodynic activity in rat model of spinal nerve ligation-induced neuropathic pain assessed as reduction in cold allodynia by measuring paw withdrawal in response to acetone application at 100 mg/kg, po administered on day 14 after ligation surgery measured 1 to 5 hrs post dose relative to gabapentin. It counts as functional. Summed up:
as §4

Data set [14] can be described thus: AUC (0 to infinity) in rat at 10 mg/kg, iv. To be noted: in vivo. It counts as ADME, organism-based. Details: dose 10 mg/kg, time infinity, route intravenous.
A short description of data set [15]: AUClast in rat at 10 mg/kg, iv. Format: ADME, organism-based. Set-up: dose 10 mg/kg, time 0 - last, route intravenous. To be noted: in vivo.
Data set [16] in a line: Clearance in rat at 10 mg/kg, iv. Format: ADME, organism-based. To be noted: in vivo.
A short description of data set [17]: Mean residence time in rat at 10 mg/kg, iv. It counts as ADME, organism-based. To be noted: in vivo.
Data set [18] is described as follows: Ratio of drug level in rat brain to plasma at 10 mg/kg, iv at 2 hrs. It counts as ADME, organism-based. To be noted: brain and plasma, read-out: BPR.
The nature of data set [19]: Oral bioavailability in rat at 10 mg/kg. Format: ADME, organism-based. The settings on record: in vivo.
Data set [20] can be described thus: AUC (0 to infinity) in rat at 10 mg/kg, po. It counts as ADME, organism-based. Set-up: dose 10 mg/kg, route oral, time infinity. The settings on record: in vivo.
Data set [21] is described as follows: AUClast in rat at 10 mg/kg, po. Format: ADME, organism-based. The settings on record: in vivo. Set-up: dose 10 mg/kg, route oral, time 0 - last.
Data set [22] is described as follows: Cmax in rat at 10 mg/kg, po. The settings on record: in vivo. Details: dose 10 mg/kg, route oral. It counts as ADME, organism-based.
A short description of data set [23]: Tmax in rat at 10 mg/kg, po. To be noted: in vivo. It counts as ADME, organism-based.
Data set [24] in a line: Ratio of drug level in rat brain to plasma at 10 mg/kg, po at 2 hrs. It counts as ADME, organism-based. The settings on record: brain and plasma, read-out: BPR.
Data set [25] deals with T2, Voltage-dependent T-type calcium channel subunit alpha-1H. Briefly: Inhibition of T-type alpha1H channel (unknown origin) expressed in HEK293 cells after 3 mins by patch clamp assay. Format: cell-based.

Chain of CYP2D6 (P10635 whole entry): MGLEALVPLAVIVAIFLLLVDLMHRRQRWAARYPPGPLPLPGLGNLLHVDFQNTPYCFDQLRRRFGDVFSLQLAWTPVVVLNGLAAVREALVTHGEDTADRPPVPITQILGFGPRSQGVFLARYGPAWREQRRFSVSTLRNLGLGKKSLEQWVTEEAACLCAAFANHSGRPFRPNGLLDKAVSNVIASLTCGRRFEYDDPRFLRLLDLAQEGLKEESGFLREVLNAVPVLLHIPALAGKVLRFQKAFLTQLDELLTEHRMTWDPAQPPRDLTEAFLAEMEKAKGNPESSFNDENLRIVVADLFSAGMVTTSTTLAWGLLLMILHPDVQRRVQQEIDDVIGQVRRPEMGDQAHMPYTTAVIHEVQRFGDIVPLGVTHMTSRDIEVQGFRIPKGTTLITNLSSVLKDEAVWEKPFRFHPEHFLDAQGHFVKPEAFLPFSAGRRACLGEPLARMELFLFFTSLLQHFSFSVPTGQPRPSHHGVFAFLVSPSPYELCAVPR
Chain of Voltage-gated inwardly rectifying potassium channel KCNH2 (Q12809 whole entry): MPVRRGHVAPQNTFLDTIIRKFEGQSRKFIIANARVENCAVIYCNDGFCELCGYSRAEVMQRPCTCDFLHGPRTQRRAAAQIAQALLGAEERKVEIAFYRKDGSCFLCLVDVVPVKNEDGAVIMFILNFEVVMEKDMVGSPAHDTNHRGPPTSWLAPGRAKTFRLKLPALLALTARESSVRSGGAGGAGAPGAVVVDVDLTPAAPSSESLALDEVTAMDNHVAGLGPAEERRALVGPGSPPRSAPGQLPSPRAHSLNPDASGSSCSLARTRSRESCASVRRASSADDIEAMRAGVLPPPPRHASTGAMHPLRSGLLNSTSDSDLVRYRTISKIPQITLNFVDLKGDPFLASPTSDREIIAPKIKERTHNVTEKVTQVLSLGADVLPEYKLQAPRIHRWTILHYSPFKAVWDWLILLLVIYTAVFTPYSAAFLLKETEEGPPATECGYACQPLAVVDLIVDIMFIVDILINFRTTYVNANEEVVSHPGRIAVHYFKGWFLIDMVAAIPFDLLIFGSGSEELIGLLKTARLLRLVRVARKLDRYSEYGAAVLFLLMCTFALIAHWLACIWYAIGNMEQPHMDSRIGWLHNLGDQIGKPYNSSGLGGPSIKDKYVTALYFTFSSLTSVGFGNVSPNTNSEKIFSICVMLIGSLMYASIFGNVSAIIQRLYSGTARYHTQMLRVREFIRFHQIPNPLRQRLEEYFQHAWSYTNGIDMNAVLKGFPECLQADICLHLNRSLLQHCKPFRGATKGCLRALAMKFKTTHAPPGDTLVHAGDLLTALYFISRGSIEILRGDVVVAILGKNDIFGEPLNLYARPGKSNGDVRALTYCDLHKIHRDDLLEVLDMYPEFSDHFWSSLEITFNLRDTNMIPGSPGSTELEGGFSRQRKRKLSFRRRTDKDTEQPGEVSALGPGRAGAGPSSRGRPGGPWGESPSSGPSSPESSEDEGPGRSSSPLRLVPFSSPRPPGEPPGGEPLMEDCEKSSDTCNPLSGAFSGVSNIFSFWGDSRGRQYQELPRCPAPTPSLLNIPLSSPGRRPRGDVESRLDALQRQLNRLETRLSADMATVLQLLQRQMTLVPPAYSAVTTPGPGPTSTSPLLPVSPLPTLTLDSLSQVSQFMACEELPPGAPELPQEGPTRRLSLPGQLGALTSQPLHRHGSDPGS
T1 sequence (O43497 whole entry): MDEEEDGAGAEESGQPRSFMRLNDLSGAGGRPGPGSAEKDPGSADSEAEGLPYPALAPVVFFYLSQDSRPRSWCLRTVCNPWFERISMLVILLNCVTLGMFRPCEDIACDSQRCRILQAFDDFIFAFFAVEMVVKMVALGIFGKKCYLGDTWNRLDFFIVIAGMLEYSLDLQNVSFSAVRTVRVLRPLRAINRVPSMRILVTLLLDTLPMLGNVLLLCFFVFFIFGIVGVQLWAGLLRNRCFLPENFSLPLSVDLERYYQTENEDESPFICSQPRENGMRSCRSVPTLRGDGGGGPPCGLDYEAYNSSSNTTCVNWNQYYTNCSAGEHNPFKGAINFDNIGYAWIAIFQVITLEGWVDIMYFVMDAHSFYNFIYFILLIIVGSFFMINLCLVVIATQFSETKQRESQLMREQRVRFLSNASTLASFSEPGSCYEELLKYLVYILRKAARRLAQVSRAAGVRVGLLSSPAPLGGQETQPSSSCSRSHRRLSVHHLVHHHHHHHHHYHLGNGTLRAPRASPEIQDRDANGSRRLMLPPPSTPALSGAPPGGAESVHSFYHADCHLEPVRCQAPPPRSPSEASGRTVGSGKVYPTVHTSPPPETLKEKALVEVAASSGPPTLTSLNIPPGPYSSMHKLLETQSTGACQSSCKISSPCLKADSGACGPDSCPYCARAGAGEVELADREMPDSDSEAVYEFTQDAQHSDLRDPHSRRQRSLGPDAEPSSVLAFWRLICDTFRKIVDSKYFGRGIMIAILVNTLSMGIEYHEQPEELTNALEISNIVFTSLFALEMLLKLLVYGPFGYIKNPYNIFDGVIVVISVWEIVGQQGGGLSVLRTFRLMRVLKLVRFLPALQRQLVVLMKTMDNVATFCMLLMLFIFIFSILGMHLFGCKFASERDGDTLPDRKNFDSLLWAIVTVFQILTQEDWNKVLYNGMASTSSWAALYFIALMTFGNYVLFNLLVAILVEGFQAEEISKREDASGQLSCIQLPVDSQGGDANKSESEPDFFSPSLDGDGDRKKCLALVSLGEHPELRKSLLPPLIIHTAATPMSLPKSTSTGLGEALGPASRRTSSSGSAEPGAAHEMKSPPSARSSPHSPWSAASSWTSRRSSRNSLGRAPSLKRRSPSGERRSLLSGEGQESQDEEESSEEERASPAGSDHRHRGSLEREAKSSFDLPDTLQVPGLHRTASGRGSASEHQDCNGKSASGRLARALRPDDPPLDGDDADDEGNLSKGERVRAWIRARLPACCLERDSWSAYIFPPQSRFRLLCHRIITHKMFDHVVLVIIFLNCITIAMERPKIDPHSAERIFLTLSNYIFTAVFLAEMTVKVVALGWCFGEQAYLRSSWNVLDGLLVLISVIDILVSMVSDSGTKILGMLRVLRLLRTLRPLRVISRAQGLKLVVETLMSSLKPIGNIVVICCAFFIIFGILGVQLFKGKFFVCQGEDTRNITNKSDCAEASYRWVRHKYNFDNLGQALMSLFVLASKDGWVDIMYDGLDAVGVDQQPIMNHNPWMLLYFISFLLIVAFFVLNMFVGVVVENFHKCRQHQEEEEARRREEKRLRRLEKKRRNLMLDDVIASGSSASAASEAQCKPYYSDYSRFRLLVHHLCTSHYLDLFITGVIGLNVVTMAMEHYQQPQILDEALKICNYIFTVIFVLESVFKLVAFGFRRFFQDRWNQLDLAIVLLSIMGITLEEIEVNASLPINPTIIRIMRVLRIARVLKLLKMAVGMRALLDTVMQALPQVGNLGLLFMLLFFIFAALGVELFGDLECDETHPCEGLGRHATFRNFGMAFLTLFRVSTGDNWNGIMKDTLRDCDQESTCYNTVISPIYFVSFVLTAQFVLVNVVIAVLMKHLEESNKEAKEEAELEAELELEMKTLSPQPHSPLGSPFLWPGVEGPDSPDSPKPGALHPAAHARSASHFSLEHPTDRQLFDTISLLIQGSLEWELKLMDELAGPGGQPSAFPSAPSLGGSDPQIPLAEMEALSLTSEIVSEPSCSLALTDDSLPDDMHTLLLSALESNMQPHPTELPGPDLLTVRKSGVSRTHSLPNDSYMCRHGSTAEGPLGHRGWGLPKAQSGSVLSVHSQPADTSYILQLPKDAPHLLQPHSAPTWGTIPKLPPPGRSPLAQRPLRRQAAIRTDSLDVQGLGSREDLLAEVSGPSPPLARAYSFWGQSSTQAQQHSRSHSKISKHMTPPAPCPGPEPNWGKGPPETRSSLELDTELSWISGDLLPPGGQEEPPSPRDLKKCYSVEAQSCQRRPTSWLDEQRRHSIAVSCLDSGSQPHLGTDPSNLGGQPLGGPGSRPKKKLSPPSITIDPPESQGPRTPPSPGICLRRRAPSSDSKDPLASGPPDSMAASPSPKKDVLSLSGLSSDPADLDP
Chain of CYP3A4 (P08684 whole entry): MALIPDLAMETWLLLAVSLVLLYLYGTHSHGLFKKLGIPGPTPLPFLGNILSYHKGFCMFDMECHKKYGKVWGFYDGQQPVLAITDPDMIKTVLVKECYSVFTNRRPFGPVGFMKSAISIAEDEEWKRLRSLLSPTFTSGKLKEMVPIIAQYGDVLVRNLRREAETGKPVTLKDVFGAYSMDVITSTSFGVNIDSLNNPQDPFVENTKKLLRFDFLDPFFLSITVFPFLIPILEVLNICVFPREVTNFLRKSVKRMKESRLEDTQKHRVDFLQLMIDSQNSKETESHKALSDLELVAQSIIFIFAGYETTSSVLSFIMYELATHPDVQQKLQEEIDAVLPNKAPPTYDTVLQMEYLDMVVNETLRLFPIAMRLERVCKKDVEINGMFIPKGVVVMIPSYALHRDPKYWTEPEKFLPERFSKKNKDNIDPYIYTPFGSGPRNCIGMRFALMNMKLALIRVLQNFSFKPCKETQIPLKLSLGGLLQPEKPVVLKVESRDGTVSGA
Chain of CYP2C9 (P11712 whole entry): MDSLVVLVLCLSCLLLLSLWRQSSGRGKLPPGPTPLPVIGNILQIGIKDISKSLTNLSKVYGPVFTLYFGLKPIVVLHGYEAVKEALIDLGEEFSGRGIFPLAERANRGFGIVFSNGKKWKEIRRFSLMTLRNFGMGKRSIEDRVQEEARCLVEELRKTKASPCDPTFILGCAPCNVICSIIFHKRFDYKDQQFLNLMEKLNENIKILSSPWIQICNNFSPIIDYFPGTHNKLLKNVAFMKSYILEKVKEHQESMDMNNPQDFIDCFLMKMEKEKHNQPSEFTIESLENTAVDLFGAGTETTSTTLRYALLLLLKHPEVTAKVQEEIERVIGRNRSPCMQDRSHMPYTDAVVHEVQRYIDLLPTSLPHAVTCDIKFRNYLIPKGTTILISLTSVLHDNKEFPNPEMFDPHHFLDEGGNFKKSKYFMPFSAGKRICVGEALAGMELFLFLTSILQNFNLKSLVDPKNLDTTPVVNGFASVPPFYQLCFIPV

In the case of `CC(C)Cc1cc(C(=O)NCC2C3CN(CCC(C)(C)C)CC23)nn1-c1ccccc1` (stereo not given), the activity at 0.25 h is 55.9% in [1], 87.1% in [2], 84.2% in data set [3] and 130% in [4].

A word on the inhibition: it is the relative decrease from the control value, in per cent. A word on the pIC50: it is the IC50 on a negative log10 scale, so that one unit is a factor of ten. Regarding `CC(C)Cc1cc(CNC(=O)C2C3CN(C(=O)Cc4ccccc4)CC32)nn1-c1ccccc1` (stereo not given), the inhibition in data set [5] came out at 81%; in data set [6], 89.9%; in data set [9], 60.6%. For the same compound, the pIC50 is 5.56 in data set [7], 5.60 in [8] and 4.68 in [10]. Moreover, the activity at 0.25 h was found to be 83% in data set [1], 24.8% in data set [2], 65.5% in data set [3] and 80.4% in data set [4]. The remaining at 0.5 h in data set [11] is 57.8%.

With `CN(CCCc1nc2ccccc2[nH]1)C(=O)C1C2CN(CCc3ccc(C(F)(F)F)cc3)CC21` (stereo not given), the inhibition came out at 49.2% in data set [5] and 58.7% in data set [6]. Moreover, the activity at 0.25 h in data set [1] amounted to 27.7%; in data set [2], 51.4%; in data set [3], 42.3%; in data set [4], 61.4%. The remaining at 0.5 h in data set [11] amounted to 76.9%.

In [10], `CC(C)Cc1cc(CNC(=O)C2C3CN(Cc4ccccc4)CC32)nn1-c1ccccc1` (stereo not given) showed a pIC50 of 5.84. The activity at 0.25 h in [1] is 56.2%; in data set [2], 118%; in [3] it was 30.3%; in data set [4], 102%.

On to `CC(C)Cc1cc(CNC(=O)C2C3CN(CCc4ccc(C(F)(F)F)cc4)CC32)nn1-c1ccccc1` (stereo not given), for which the results for the inhibition in [5] and in data set [6] were 60.5% and 64.6%, respectively.

In the case of `CC(C)Cc1cc(CNC(=O)C2C3CN(CCC(C)(C)C)CC32)nn1-c1ccccc1` (stereo not given), the pIC50 in data set [10] was 5.59. In addition, the activity at 0.25 h in data set [1] was found to be 126%; in [2], 72.8%; in data set [3], 101%; in data set [4], 82.3%. Moreover, the Activity result in data set [12] is “Active”. Moreover, in data set [13], the “fold change (FC)” value stood at 3.

Turning to `NCC1(CC(=O)O)CCCCC1`, in data set [12], the Activity result was “inactive”.

The term AUC(0-inf) denotes the area under the concentration-time curve extrapolated to infinity. By AUC(0-t) is commonly meant exposure summed from dosing to a finite time, without extrapolation to infinity. One may read the clearance as the rate of elimination divided by the concentration. As a reminder, the MRT is the average time that molecules of a dose stay in the body. One may read the bioavailability as the share of a dose that reaches the circulation, judged against a reference dose that is usually intravenous. Broadly, the Cmax is the peak of the concentration-time curve. Usually Tmax stands for the time from dosing to the highest level. Consider `CC(C)Cc1cc(CNC(=O)C2C3CN(C(=O)c4ccccc4)CC32)nn1-c1ccccc1` (stereo not given), for which the activity at 0.25 h in data set [1] was found to be 94%; in data set [2] it was 64.6%; in data set [3], 60.8%; in data set [4] it was 74.6%. The Activity result in data set [12] was “inactive”. In addition, the “fold change (FC)” value in data set [13] is 2. Also, the total exposure AUC(0-inf) is 3.86 µg·h/mL in [14] and 0.294 µg·h/mL in data set [20]. Besides, the AUC(0-t) was 3.85 µg·h/mL in data set [15] and 0.273 µg·h/mL in [21]. This compound also had a clearance in data set [16] of 2.63 L/h/kg. This compound also had an MRT in data set [17] of 18.2 min. For the same compound, the Kp at 2 h in [18] worked out at 0.29; in data set [24], 0.12. In data set [19], this compound gave a bioavailability of 7.6%. Also, in [22], the highest level (Cmax) was 0.28 µg/mL. The Tmax in data set [23] is 26 min.

As for `CC(C)(C)CCN1CC2C(CNC(=O)c3cc(Cl)cc(Cl)c3)C2C1` (stereo not given), in data set [25], the pIC50 is 6.51.
